Screens as filed in PubChem BioAssay.
An excerpt weighted towards active compounds, which were near 4.3% of everything screened.
FLuc inh counter: inhibits firefly luciferase, flagging false hits in luciferase inhibition screens. AID 1006. inhibition, % at 10 µM. 200,000 compounds, 1.5% hits. ATPLite firefly luciferase biochemical luminescence, 10 min. P08659;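 active = inhibition above about 50% when tested at 10 µM, limit read from the data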
Target sequence (P08659 whole entry, looked up): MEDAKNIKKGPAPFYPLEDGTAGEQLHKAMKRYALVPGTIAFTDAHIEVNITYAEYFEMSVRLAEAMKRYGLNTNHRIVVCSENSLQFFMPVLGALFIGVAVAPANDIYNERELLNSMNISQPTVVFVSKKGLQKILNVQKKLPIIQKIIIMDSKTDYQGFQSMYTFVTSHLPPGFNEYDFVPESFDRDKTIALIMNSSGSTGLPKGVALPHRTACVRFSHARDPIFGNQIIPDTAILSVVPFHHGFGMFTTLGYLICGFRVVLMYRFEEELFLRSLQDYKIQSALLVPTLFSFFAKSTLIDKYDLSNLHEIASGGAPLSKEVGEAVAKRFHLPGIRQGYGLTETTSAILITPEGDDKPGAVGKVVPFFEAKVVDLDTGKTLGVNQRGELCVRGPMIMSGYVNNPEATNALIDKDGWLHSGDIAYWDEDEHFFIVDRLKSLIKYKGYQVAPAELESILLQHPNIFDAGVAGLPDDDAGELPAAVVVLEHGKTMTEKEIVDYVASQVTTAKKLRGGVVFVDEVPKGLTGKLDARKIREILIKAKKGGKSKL
STAT1 act: activators of IFN-gamma induced STAT1 signaling; NIH 3T3 STAT1-luciferase reporter, luminescence; 100% = IFN-gamma alone, no compound; 200,000 compounds, 2.6% hits; activation (% of control), % at 5.5 µM; AID 932;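 active = activation above the screen-wide mean activation plus 3 SD, cut at about 130% in these data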;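 also: raw ratio to IFN-gamma control signal so 100% means no change and 0% no light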
APP 5'UTR act: APP 5'UTR luciferase reporter activation. activation, % at 2 µM. SH-SY5Y APP 5'UTR luciferase reporter, luminescence; zero percent = DMSO vehicle wells. AID 1276. 190,000 compounds, 1% hits;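 active = activation above a set limit, based on mean plus 3 SD of controls, cut at about 140% in these data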
FLuc stim CS: firefly luciferase counter-screen for stimulation assays; 200,000 tested, under 10 active; ATPlite luciferase biochemical, luminescence, 10 min; 0 = ATP-free wells, 1 = DMSO control; P08659; activation factor at 10 µM;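 active = luciferase activation factor, scaled between plate controls, of at least 2 with compound at 10 µM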
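Material: luciferase plus luciferin reagent, cell-free. Medium: PBS buffer for ATP. Also added: ATP substrate, dispensed from a 10.24 µM working solution in PBS. Doses: test compounds dosed from 2 mM stocks in 100% DMSO. Incubation: 10 min post-reagent at room temperature. Technique: light output (luminescence). Read-out basis: luminescence gain marking luciferase activators.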
SDO1 yeast rescue: restores growth of sdo1-depleted yeast; S. cerevisiae sdo1-depleted JHY4D growth rescue, OD600 30 h; stronger effect = higher value; pdr5 snq2 efflux-pump mutant strain; z-score at 10 µM; 140,000 compounds, 0.21% hits; AID 817;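 active = z-score above 3 at both the 24 hr and the 30 hr optical density reads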;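 also: z-score against mean and SD of all compound wells on the same plate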
NF-kB neuron act: raises NF-kB expression in human neuronal cells; NF-kB reporter expression; stronger effect = higher value; fold change at 12.5 µM; 190,000 compounds, 1.6% hits; AID 1239; in the data active = fold change above about 3.3
STAT1 activ conf: STAT1 activation, confirmation assay | shares compounds with STAT1 act | NIH 3T3 STAT1-luciferase reporter, IFN-gamma potentiation, luminescence; 100% = IFN-gamma EC80 alone, no compound | activation (% of control), % at 5.7 µM | 1,200 compounds, 97% hits | AID 1262;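 active = activation above a set limit carried over from the earlier primary STAT1 screen, cut at about 140% in these data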;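 also: simple ratio to median IFN-gamma plus DMSO wells so 0% means no light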
NFkB act STAT1ct: NF-kappaB activation in STAT1 activator counter-screen | activation (% of control), % at 5.7 µM | 1,200 compounds, 43% hits | shares compounds with STAT1 act | HEK293T NF-kB luciferase reporter, TNF-alpha stimulated, luminescence; 100% = TNF-alpha with vehicle only | AID 1306;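 active = activation above the mean of solvent-only control wells plus 3 SD, set per campaign, cut at about 130% in these data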;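 also: TNF-alpha given at a submaximal dose yielding about 80% of full reporter signal; values are well signal over median control so 100% means no change and 0% no light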
STAT3 act STAT1c: counter-screen for STAT1 activators: human STAT3 activation; shares compounds with STAT1 act; U3A cells STAT3-luciferase reporter, IL-6, luminescence; cells lack STAT1; 100 = IL-6 alone, no compound effect; activation (% of control), % at 5.7 µM; 1,200 compounds, 46% hits; AID 1316;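 active = activation above the solvent-only control well mean plus 3 SD, set per plate batch, cut at about 110% in these data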;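 also: 0% = no luminescence and 100% = median IL-6 plus DMSO wells; higher means more STAT3 reporter activation so hits are non-selective activators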
Starred values were filed as active, the others as inactive; nt = no result given.

SMILES	FLuc inh counter	STAT1 act	APP 5'UTR act	FLuc stim CS	SDO1 yeast rescue	NF-kB neuron act	STAT1 activ conf	NFkB act STAT1ct	STAT3 act STAT1c
CCc1ccc(-c2cc(N)n(-c3ccccc3)n2)cc1	82.2*	172.2*	241.8*	0.2	nt	10.6*	194.6*	145.6*	102.6
CC1CCc2c(sc(NC(=O)COC(=O)C3CCCO3)c2C#N)C1 (configuration not stated)	7.4	98.4	30.1	0.9	nt	1.53	nt	nt	nt
Cc1ccc2oc(-c3ccc(C)c(NC(=S)NC(=O)c4cccs4)c3)nc2c1	12.0	153.9*	221.5*	0.9	-0.49	3.44*	145.3*	119.1	131.6*
Cc1ccc2nc(-c3ccc(NC(=O)CN4C(=O)c5ccccc5C4=O)cc3)sc2c1	37.5	162.1*	113.5	0.6	-1.02	1.66	180.3*	129.9	117.9*
O=C(Nc1cccc(Cl)c1)c1ccc2c(=O)n3c(nc2c1)CCCCC3	27.5	162.1*	202.3*	0.7	-2.19	2.7	180.5*	124.4	96.3
COc1ccccc1-c1noc(-c2ccccc2)n1	44.2	176.1*	125.0	0.6	-0.18	5.58*	212.6*	141.5*	116.2*
Cc1ncsc1C(=O)Nc1nc2c(s1)CC(C)CC2 (configuration not stated)	58.4*	151.9*	120.9	0.4	0.18	4.64*	178.5*	122.6	99.5
Cc1ccc(C2=Nc3cccnc3C(c3ccccc3)=NN2)cc1	0.7	156.4*	112.9	1	nt	2.56	201.8*	142.7*	114.8*
COc1cc(/C=N/O)ccc1OCc1ccccc1Cl	36.9	181.8*	186.1*	0.6	nt	7.24*	191.1*	125.0	120.5*
CC1=NC(=O)C(N=Nc2ccccc2C)N1c1ccccc1 (configuration not stated)	nt	105.9	13.4	nt	nt	nt	nt	nt	nt
CC(=O)c1ccc(NC(=O)c2ccc(C)c(Br)c2)cc1	12.3	156.1*	203.0*	0.9	nt	3.98*	197.6*	139.9*	101.3
COC(=O)CSc1nc2cc(C)ccc2cc1C#N	-0.9	156.4*	137.8*	1	-0.09	6.29*	224.3*	141.6*	105.9
Cc1cc(-c2csc(N)n2)c(C)n1Cc1ccco1	-2.4	96.6	7.8	1	nt	1.17	nt	nt	nt
Cc1ccc(-c2cc(C(=O)N3CCN(c4ncccn4)CC3)c3cc(Br)ccc3n2)o1	9.6	99.7	7.3	0.9	nt	0.63	nt	nt	nt
CC1=C/C(=N\NC(=O)c2cccs2)CC(C)(C)C1	-4.6	113.0	28.9	1	nt	1.24	nt	nt	nt
NC1=NC(=O)/C(=C\c2cccs2)S1	6.8	105.8	-2.1	0.9	0.12	1.11	nt	nt	nt
Cc1cc(-c2nn(-c3ccccc3)cc2/C=C2\SC(N)=NC2=O)ccc1OC(C)C	2.2	109.3	-3.8	1	0.02	0.88	nt	nt	nt
CCOC(=O)c1cnc(SCc2nc(N)nc(Nc3ccccc3)n2)nc1N	9.1	101.2	-21.1	0.9	0.37	0.5	nt	nt	nt
COc1c(C)cccc1C(=O)Nc1ccc(N2CCOCC2)c(Cl)c1	25.0	152.3*	154.0*	0.8	-0.33	6.07*	198.7*	130.9	105.5
COc1ccc(N=Cc2c(O)[nH]c3ccccc23)cc1	51.8*	216.4*	180.7*	0.5	-0.72	4.86*	269.1*	134.5*	111.0*
Cc1cc2nccc(-c3ccc(Cl)c([N+](=O)[O-])c3)n2n1	-5.8	98.0	9.0	1.1	nt	1.19	nt	nt	nt
COC(=O)C1=C(C)N(CCc2cc(OC)c(OC)c(OC)c2)C(=O)N[C@H]1c1ccc(Br)cc1	-8.4	97.7	12.7	1.1	0.12	0.38	nt	nt	nt
CC1CCc2c(sc3ncn(CC(=O)N4CCCCC4)c(=O)c23)C1 (configuration not stated)	-8.6	97.0	15.4	1.1	nt	1.25	nt	nt	nt
Cc1sc(NC(=O)C2CCCCC2C(=O)O)c(C(N)=O)c1-c1ccc(C(C)(C)C)cc1 (configuration not stated)	-8.2	99.1	30.5	1.1	-0.09	1.32	nt	nt	nt
CNc1cc(N2CCCC2)ccc1[N+](=O)[O-]	-2.9	105.1	39.3	1	nt	1.08	nt	nt	nt
SMILES	FLuc inh counter	STAT1 act	APP 5'UTR act	FLuc stim CS	SDO1 yeast rescue	NF-kB neuron act	STAT1 activ conf	NFkB act STAT1ct	STAT3 act STAT1c
CN(C)c1ccc(/C=N/N2C(=N)N(c3ccccc3)C(=S)C2=Nc2ccccc2)cc1	nt	163.2*	179.7*	nt	nt	nt	184.9*	134.2*	113.1*
Cc1csc(NC(=O)c2ccc(C)c([N+](=O)[O-])c2)n1	35.8	184.4*	171.7*	0.6	14.1	5.56*	236.2*	112.0	96.2
Cc1ccc(NC(=O)c2cc3c(s2)CCCC3)cc1	42.0	160.4*	119.2	0.6	nt	8.81*	202.5*	153.8*	105.1
O=C(NN=C1CCCC1)c1cccs1	-3.6	156.0*	87.7	1	2.31	1.14	114.4	109.0	99.9
Cc1ccccc1C(=O)N/N=C1\SCC(=O)N1Cc1ccco1	-3.3	94.9	-15.8	1	nt	0.98	nt	nt	nt
Cc1ccc(C(=O)N2CCc3ccccc32)o1	3.9	164.7*	158.6*	1	0.5	1.17	183.5*	126.6	107.1
CNC(=S)Nc1cc(OC)ccc1OC	0.9	94.3	13.4	1	0.88	1.03	nt	nt	nt
N/C(=N\OC(=O)COc1ccc(Br)cc1Cl)c1cccnc1	31.5	127.3	62.4	0.7	-1.15	1.56	nt	nt	nt
Cc1ccc(NC(=O)/C(C#N)=C/c2cccs2)c(C)c1	10.5	160.5*	90.4	0.9	1.21	3.88*	171.3*	143.8*	107.0
CCCC(C)NC(=O)COC(=O)c1cc(Br)c(Br)s1 (configuration not stated)	-2.8	103.0	-16.1	1	nt	0.93	nt	nt	nt
Cn1c(N)c(C(=O)Nc2ccc3ccccc3c2)sc1=S	-4.5	172.3*	143.4*	1	-0.5	1.49	203.5*	132.2	107.0
O=C(NC1=NCCS1)c1ccc(OCC2CCCO2)cc1 (configuration not stated)	46.8	119.5	85.3	0.5	0.23	2.39	nt	nt	nt
Cc1cccc(Nc2n[nH]c(C)c2[N+](=O)[O-])c1	12.4	156.2*	100.7	0.9	-0.58	3.74*	192.5*	132.0	105.7
